We go through 16 compounds from ChEMBL document CHEMBL1141592, “Synthesis and anti-inflammatory activities of mono-carbonyl analogues of curcumin” (2008).

Activity calls are given as the source filed them. The calls are words filed in the database; no cut-off is given here.

Assay [1] deals with J774.A1. Kind of assay: Antiinflammatory activity in mouse J774A.1 cells assessed as inhibition of lipopolysaccharide-induced TNFalpha production pretreated for 2 hrs at 10 uM before LPS challenge. The assay is classed as functional. Summed up:
(§1)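 J774A.1 macrophages pretreated 2 h with test agent at 10 μM or vehicle, then stimulated with LPS 0.5 μg/ml for 24 h. Media collected and centrifuged (14,000 rpm, 5 min); TNF-α and IL-6 quantified by mouse ELISA kits. Total protein of viable cell pellets measured by Bio-Rad protein assay. Results expressed as percent of LPS control.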

Assay [2] relates to J774.A1. Description: Antiinflammatory activity in mouse J774A.1 cells assessed as inhibition of lipopolysaccharide-induced IL6 production pretreated for 2 hrs at 10 uM before LPS challenge. The assay is classed as functional, cell-based. An outline of the steps: as §1

Turning to `COc1cc(/C=C2\CC/C(=C\c3ccc(O)c(OC)c3)C2=O)ccc1O`, the outcome in assay [1] and in assay [2] was Active.

In the case of `O=C1/C(=C/c2ccc(Br)o2)CCC/C1=C\c1ccc(Br)o1`, the outcome in assay [1] was Active.

For `C=CCOc1ccc(/C=C2\CCC/C(=C\c3ccc(OCC=C)cc3)C2=O)cc1`, the result in assay [1] was Active.

As for `Cc1ccc(/C=C2\CC/C(=C\c3ccc(C)s3)C2=O)s1`, the result in assay [1] was Active.

Turning to `COc1cc(/C=C2\CC/C(=C\c3ccc(OC4CCCCO4)c(OC)c3)C2=O)ccc1OC1CCCCO1` (stereo not drawn), the outcome in assay [1] was Active.

With `O=C(/C=C/c1ccc(OC2CCCCO2)cc1)/C=C/c1ccc(OC2CCCCO2)cc1` (stereo not drawn), the outcome in assay [1] was Active.

With `COc1cc(/C=C/C(=O)/C=C/c2ccc(O)c(OC)c2)ccc1O`, the outcome in assay [1] and in assay [2] was Active.

As for `O=C1/C(=C/c2cccs2)CC/C1=C\c1cccs1`, in assay [1], the result was Active.

With `CN(C)c1ccc(/C=C2\CC/C(=C\c3ccc(N(C)C)cc3)C2=O)cc1`, the outcome in assay [1] and in assay [2] was Active.

Take `CN(C)c1ccc(/C=C2\CCC/C(=C\c3ccc(N(C)C)cc3)C2=O)cc1`: the result in assay [1] and in assay [2] was Active.

`CN(C)CCCOc1ccc(/C=C2\CC/C(=C\c3ccc(OCCCN(C)C)cc3)C2=O)cc1`: the result in assay [1] and in assay [2] was Active.

Turning to `COc1cc(/C=C2\CCC/C(=C\c3ccc(OC4CCCCO4)c(OC)c3)C2=O)ccc1OC1CCCCO1` (stereo not drawn), the result in assay [1] was Active.

Consider `COc1cc(/C=C/C(=O)CC(=O)/C=C/c2ccc(O)c(OC)c2)ccc1O`, for which, in assay [1], the result was Active.

With `CN(C)c1ccc(/C=C/C(=O)/C=C/c2ccc(N(C)C)cc2)cc1`, the result in assay [1] and in assay [2] was Active.

In the case of `C=CCOc1ccc(/C=C/C(=O)/C=C/c2ccc(OCC=C)cc2)cc1`, the outcome in assay [1] was Active.

For `COc1cc(/C=C2\CCC/C(=C\c3ccc(O)c(OC)c3)C2=O)ccc1O`, the outcome in assay [1] and in assay [2] was Active.
